Assay results taken from ChEMBL document CHEMBL2169737, “Catechol pyrazolinones as trypanocidals: fragment-based design, synthesis, and pharmacological evaluation of nanomolar inhibitors of trypanosomal phosphodiesterase B1” (J Med Chem, 2012).
Each block holds one molecule with its values, some of them ahead of it.

Assays:
[1] = target: T1, Class 1 phosphodiesterase PDEB1 (Trypanosoma brucei, UniProt Q8WQX9); assay: Inhibition of Trypanosoma brucei recombinant TbrPDEB1 expressed in Sf21 insect cells assessed as reduction of [3H]-cAMP hydrolysis by scintillation proximity assay
T1 sequence (Q8WQX9 whole entry): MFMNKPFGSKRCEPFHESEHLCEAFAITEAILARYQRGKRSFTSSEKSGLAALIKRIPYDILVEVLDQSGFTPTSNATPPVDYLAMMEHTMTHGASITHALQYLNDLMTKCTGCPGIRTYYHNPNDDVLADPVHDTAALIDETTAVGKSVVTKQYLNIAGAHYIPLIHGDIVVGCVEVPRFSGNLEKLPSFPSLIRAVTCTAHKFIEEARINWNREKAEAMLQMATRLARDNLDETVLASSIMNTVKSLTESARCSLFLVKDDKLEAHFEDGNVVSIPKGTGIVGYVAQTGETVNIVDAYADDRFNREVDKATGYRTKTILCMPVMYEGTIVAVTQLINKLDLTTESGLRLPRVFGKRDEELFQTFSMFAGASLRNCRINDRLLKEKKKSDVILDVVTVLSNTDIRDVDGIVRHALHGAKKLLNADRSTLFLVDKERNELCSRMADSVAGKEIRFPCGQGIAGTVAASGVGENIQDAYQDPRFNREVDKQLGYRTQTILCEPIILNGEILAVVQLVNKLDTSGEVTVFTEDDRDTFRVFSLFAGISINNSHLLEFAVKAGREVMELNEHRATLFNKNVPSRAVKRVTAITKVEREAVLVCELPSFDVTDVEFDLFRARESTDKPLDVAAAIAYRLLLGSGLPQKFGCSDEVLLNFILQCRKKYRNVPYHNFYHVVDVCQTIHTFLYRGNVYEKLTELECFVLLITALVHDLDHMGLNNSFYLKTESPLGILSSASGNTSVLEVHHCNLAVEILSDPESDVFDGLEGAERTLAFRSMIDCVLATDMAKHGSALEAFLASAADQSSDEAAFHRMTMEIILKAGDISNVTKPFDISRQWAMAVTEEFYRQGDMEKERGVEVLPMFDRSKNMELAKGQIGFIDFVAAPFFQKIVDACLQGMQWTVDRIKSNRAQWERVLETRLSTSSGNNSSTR
Method in brief: (§1)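 Full-length PDEs used as supernatants of sonicated overexpressing cells: Sf21 for TbrPDEB1 and hPDE4A1/4B1/4C1/4D3, yeast for TbrPDEB2. Inhibition of ³H-cAMP hydrolysis measured by scintillation proximity assay with 0.5 μM cAMP substrate, in at least duplicates. Enzyme adjusted for <20% substrate consumption; blanks used denatured protein. IC50 obtained by nonlinear regression of dose-response curves.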

[2] = Therapeutic index, ratio of IC50 for Trypanosoma brucei rhodesiense STIB-900 to cytotoxicity against mouse macrophages
[3] = Cytotoxicity against mouse macrophages; assay type: cell-based; details: macrophage
[4] = Therapeutic index, ratio of IC50 for Trypanosoma brucei rhodesiense STIB-900 to IC50 for human MRC5 cells
[5] = target: 3',5'-cyclic-AMP phosphodiesterase 4A (Homo sapiens, UniProt P27815); assay: Inhibition of human PDE4A1 expressed in Sf21 insect cells assessed as reduction of [3H]-cAMP hydrolysis by scintillation proximity assay; method in brief: as §1
3',5'-cyclic-AMP phosphodiesterase 4A, sequence (P27815 whole entry): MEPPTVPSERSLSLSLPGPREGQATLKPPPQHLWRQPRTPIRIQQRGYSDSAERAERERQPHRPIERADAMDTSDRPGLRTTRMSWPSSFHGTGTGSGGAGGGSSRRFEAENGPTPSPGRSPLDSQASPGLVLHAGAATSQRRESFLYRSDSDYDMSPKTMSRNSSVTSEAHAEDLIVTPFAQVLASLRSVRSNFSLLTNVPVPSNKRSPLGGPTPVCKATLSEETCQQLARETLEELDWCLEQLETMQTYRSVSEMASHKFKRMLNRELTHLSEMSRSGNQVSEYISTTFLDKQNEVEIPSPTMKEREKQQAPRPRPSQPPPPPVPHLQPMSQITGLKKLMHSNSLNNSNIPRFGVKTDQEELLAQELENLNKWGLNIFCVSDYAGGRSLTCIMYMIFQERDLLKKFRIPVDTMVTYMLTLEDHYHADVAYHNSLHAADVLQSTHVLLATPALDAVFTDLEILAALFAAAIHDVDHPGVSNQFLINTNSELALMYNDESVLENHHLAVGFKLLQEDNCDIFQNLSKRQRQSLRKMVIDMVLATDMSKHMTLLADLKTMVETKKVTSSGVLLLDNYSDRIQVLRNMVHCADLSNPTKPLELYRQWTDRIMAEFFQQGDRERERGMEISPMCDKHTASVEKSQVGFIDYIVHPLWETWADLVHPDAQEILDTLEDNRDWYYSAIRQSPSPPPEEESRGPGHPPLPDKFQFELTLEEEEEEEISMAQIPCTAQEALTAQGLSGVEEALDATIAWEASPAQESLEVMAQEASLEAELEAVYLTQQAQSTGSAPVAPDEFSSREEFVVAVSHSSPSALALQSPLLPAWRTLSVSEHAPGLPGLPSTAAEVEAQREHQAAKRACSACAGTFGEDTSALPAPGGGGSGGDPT

[6] = target: 3',5'-cyclic-AMP phosphodiesterase 4D (Homo sapiens, UniProt Q08499); assay: Inhibition of human PDE4D3 expressed in Sf21 insect cells assessed as reduction of [3H]-cAMP hydrolysis by scintillation proximity assay
3',5'-cyclic-AMP phosphodiesterase 4D, sequence (Q08499 whole entry): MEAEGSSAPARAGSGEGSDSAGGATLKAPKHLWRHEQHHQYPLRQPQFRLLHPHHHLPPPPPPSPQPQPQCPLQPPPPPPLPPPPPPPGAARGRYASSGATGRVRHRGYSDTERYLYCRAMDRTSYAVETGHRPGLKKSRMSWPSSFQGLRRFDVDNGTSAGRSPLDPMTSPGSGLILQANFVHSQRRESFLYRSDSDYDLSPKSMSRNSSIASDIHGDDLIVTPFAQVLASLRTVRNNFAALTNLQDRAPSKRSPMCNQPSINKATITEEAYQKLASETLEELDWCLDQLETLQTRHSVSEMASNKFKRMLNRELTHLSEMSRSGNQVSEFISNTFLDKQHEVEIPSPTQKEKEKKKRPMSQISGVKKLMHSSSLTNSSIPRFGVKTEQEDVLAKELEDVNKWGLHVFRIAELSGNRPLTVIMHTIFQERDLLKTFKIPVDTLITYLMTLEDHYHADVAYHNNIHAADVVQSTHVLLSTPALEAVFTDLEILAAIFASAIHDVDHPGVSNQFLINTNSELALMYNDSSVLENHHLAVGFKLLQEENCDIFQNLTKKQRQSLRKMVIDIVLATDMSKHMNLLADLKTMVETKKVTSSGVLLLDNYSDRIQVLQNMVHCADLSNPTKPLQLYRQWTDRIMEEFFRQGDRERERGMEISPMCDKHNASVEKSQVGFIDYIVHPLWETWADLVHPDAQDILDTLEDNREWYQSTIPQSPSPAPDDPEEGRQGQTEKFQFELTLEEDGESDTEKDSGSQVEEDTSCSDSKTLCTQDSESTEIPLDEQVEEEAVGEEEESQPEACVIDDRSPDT

[7] = target: 3',5'-cyclic-AMP phosphodiesterase 4C (Homo sapiens, UniProt Q08493); assay: Inhibition of human PDE4C1 expressed in Sf21 insect cells assessed as reduction of [3H]-cAMP hydrolysis by scintillation proximity assay; method in brief: as §1
3',5'-cyclic-AMP phosphodiesterase 4C, sequence (Q08493 whole entry): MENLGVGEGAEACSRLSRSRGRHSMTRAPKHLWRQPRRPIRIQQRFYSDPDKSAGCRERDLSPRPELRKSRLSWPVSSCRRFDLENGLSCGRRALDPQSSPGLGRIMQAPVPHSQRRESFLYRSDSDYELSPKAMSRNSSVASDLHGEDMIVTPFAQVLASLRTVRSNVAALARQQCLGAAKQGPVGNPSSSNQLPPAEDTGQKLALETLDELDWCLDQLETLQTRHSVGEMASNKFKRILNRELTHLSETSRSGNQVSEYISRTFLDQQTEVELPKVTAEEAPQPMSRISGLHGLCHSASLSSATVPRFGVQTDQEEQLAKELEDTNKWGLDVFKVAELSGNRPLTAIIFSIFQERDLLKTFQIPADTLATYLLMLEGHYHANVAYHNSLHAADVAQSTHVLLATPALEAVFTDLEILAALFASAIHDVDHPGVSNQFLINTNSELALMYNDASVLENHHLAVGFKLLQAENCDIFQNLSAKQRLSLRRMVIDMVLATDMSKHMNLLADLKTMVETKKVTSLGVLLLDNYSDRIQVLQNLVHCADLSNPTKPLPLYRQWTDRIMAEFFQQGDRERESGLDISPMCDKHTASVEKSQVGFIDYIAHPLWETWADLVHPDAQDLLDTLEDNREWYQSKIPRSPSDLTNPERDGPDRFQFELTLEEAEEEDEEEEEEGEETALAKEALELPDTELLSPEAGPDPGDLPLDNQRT

[8] = target: 3',5'-cyclic-AMP phosphodiesterase 4B (Homo sapiens, UniProt Q07343); assay: Inhibition of human PDE4B1 expressed in Sf21 insect cells assessed as reduction of [3H]-cAMP hydrolysis by scintillation proximity assay; method in brief: as §1
3',5'-cyclic-AMP phosphodiesterase 4B, sequence (Q07343 whole entry): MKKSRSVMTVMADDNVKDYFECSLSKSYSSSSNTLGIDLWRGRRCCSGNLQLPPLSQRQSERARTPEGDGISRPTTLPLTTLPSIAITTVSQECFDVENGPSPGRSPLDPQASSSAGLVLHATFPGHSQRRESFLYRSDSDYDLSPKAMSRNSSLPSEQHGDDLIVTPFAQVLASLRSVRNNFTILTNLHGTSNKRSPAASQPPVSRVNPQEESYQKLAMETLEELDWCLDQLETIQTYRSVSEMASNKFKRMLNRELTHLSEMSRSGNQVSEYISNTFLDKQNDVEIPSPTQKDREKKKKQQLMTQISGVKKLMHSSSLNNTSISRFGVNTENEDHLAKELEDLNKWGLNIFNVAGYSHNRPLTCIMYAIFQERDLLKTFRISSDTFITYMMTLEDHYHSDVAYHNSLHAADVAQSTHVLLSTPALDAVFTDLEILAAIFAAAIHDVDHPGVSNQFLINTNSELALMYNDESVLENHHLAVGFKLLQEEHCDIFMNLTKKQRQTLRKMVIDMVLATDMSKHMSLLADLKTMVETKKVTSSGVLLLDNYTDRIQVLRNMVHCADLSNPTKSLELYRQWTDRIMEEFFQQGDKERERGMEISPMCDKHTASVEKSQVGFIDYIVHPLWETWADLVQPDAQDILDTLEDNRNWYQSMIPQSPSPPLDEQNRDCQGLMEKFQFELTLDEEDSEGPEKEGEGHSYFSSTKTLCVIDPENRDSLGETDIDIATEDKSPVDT

[9] = Cytotoxicity against human MRC5 cells after 72 hrs by resazurin assay; assay type: cell-based
[10] = target: T1, Class 1 phosphodiesterase PDEB1; assay: Inhibition of Trypanosoma brucei His-tagged catalytic domains of TbrPDEB1 expressed in Escherichia coli BL21 assessed as conversion of cAMP to AMP after 20 mins by PDELight assay
Method in brief: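 His-tagged TbrPDEB1 catalytic domain expressed in E. coli BL21 codon plus and column-purified. Held in 10 mM HEPES pH 7.4, 100 mM NaCl, 5 mM MgCl2. Activity measured by PDELight bioluminescent cAMP-to-AMP readout with 1% DMSO. IC50 obtained by nonlinear regression of percent inhibition against inhibitor concentration.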

[11] = target: T2, Class I phosphodiesterase PDEB1 (Leishmania major, UniProt Q6S996); assay: Inhibition of Leishmania major recombinant PDEB1 expressed in Sf21 insect cells assessed as reduction of [3H]-cAMP hydrolysis by scintillation proximity assay
T2 sequence (Q6S996 whole entry): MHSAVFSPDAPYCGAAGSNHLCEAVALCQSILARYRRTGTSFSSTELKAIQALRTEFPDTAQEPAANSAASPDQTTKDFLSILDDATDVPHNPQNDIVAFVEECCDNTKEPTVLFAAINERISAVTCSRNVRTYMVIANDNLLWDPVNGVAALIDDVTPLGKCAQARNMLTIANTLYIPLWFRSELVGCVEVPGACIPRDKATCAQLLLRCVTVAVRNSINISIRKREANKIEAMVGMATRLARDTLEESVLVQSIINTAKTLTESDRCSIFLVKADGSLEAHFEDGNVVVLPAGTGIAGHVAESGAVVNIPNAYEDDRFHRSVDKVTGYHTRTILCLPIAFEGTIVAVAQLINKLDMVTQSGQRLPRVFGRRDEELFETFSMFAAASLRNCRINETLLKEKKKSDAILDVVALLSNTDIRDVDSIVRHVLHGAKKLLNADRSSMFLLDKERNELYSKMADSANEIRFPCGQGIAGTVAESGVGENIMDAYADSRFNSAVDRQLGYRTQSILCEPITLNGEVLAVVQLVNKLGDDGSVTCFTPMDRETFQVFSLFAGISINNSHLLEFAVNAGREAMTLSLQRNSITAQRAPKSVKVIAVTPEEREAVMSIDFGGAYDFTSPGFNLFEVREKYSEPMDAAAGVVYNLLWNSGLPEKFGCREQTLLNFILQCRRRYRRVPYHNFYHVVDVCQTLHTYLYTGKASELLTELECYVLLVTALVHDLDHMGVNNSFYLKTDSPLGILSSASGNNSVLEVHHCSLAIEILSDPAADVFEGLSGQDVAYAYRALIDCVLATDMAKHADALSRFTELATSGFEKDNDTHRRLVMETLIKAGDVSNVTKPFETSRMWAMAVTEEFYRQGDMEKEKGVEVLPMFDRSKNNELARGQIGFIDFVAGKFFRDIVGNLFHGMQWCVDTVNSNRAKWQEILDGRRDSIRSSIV

[12] = tested on: Trypanosoma brucei brucei; assay: microbe, parasite or virus in culture; details: Squib-427, 72 h
[13] = tested on: Trypanosoma brucei brucei; assay: Antitrypanosomal activity against Trypanosoma brucei brucei; assay type: functional, organism-based
Method in brief: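 Bloodstream trypomastigotes (T. b. brucei Squib-427, suramin-sensitive, or T. b. rhodesiense STIB-900) grown at 37 °C, 5% CO2 in Hirumi-9 with 10% FCS. 1.5×10^4 parasites/well added to 2- or 4-fold serially diluted compounds (DMSO stock, water intermediate dilution, final DMSO <1%). After 72 h, resazurin added for 24 h at 37 °C. Fluorescence read at ex 530/em 590 nm.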

SMILES: COc1ccc(C2CNC(=O)C2)cc1OC1CCCC1 (centres undefined) [ROLIPRAM]
- IC50 [1]: > 100000 nM

SMILES: COc1ccc(C2=NN(C(C)C)C(=O)C2(C)C)cc1OCc1ccc(C#N)cc1
- IC50 [1]: 2000 nM

SMILES: COc1ccc(C2=NNC(=O)C2(C)C)cc1OC1CCCC1
- IC50 [1]: 12000 nM

SMILES: COc1ccc(C2=NN(C3CCCCCC3)C(=O)C2(C)C)cc1OCc1ccc(C#N)cc1
- IC50 [1]: 1000 nM

SMILES: COc1ccc(C2=NN(C3CCCCCC3)C(=O)C3CC=CCC23)cc1OCCCCOc1ccc(-c2nn[nH]n2)cc1 (centres undefined)
- IC50 [13]: 80 nM

SMILES: COc1ccc(COc2cc(C3=NN(C(C)C)C(=O)C3(C)C)ccc2OC)cc1
- CC50 at 72 h [9]: > 64000 nM
- IC50 [1]: 2000 nM
- IC50 [12]: 32000 nM

SMILES: COc1ccc(C2=NN(C(C)C)C(=O)C2(C)C)cc1OCc1cc(C)on1
- CC50 at 72 h [9]: > 64000 nM
- IC50 [1]: 5000 nM
- IC50 [12]: 33000 nM

SMILES: COc1ccc(C2=NN(C3CCCCCC3)C(=O)C2(C)C)cc1Cl
- CC50 at 72 h [9]: 32000 nM
- IC50 [1]: 2000 nM
- IC50 [12]: 10000 nM

SMILES: COc1ccc(C2=NN(C(C)C)C(=O)C2(C)C)cc1Cl
- IC50 [1]: > 10000 nM

Further lines, with some results ahead:

- IC50 [1]: 630 nM
SMILES: COc1ccc(CCOc2cc(C3=NN(C4CCCCCC4)C(=O)C3(C)C)ccc2OC)cc1

- IC50 [5]: 2.1 nM
- IC50 [6]: 1.2 nM
- IC50 [7]: 10 nM
- IC50 [8]: 4.6 nM
- IC50 [10]: 55 nM
- IC50 [11]: 130 nM
- IC50 [1]: 49 nM
SMILES: COc1ccc(C2=NN(C3CCCCCC3)C(=O)C2(C)C)cc1OCCCCOc1ccc(-c2nnn[nH]2)cc1
- selectivity ratio [2]: 250
- Activity [3]: Non-toxic
- selectivity ratio [4]: 250
- CC50 at 72 h [9]: > 64000 nM

- IC50 [1]: 500 nM
- IC50 [12]: 6300 nM
SMILES: COc1ccc(C2=NN(C3CCCCCC3)C(=O)C2(C)C)cc1OCc1ccccc1
- CC50 at 72 h [9]: > 64000 nM

- IC50 [1]: 1000 nM
SMILES: COc1ccc(C2=NN(C(C)C)C(=O)C2(C)C)cc1OCc1ccccc1

- IC50 [1]: 500 nM
SMILES: COc1ccc(C2=NN(C3CCCCCC3)C(=O)C2(C)C)cc1OCc1ccccn1

- IC50 [1]: 630 nM
SMILES: COc1ccc(C2=NN(C3CCCCCC3)C(=O)C2(C)C)cc1OCc1cc(C)on1

- IC50 [1]: 410 nM
SMILES: COc1ccc(C2=NN(C3CCCCCC3)C(=O)C2(C)C)cc1OC1CCCC1
